In ChEMBL document CHEMBL4130549, “Synthesis and bioactivities study of new antibacterial peptide mimics: The dialkyl cationic amphiphiles” (Eur J Med Chem, 2018):
Active and inactive are the calls of the source.

Assays:
Enterococcus faecalis = test: Antibacterial activity against Enterococcus faecalis after 16 to 20 hrs by broth microdilution method; format: functional
Summary of the method: (§1)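 Broth microdilution per CLSI in cation-adjusted Mueller-Hinton broth; 4-6 h cultures (~10⁸ CFU/mL) diluted to ~10⁶ CFU/mL and mixed 1:1 with twofold dilutions of water-dissolved compound (256 to 0.5 µg/mL). Incubated 16-20 h at 37 °C; MIC read visually. Each concentration run in duplicate, whole experiment repeated at least twice. MRSA, KPC and NDM-1 strains were clinical isolates.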

Staphylococcus aureus [1] = test: Antibacterial activity against methicillin-resistant Staphylococcus aureus after 16 to 20 hrs by broth microdilution method; format: functional
Summary of the method: (§2)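 CLSI broth microdilution in cation-adjusted Mueller-Hinton broth. A 4-6 h culture was diluted to about 10⁶ CFU/mL and mixed 1:1 with twofold compound dilutions (256–0.5 µg/mL before mixing) prepared from aqueous stocks. Plates were incubated at 37 °C for 16-20 h. Each concentration was tested in duplicate, and the experiment was repeated at least twice.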

Enterobacteriaceae [2] = test: Antibacterial activity against NDM-1-producing Enterobacteriaceae after 16 to 20 hrs by broth microdilution method; format: functional; summary of the method: as §1
Staphylococcus aureus [3] = test: Antibacterial activity against methicillin-resistant Staphylococcus aureus isolate M1 after 16 to 20 hrs by broth microdilution method; format: functional; summary of the method: as §2
Staphylococcus aureus [4] = test: Antibacterial activity against methicillin-resistant Staphylococcus aureus isolate M3 after 16 to 20 hrs by broth microdilution method; format: functional; summary of the method: as §2
Staphylococcus aureus [5] = test: Antibacterial activity against methicillin-resistant Staphylococcus aureus isolate M4 after 16 to 20 hrs by broth microdilution method; format: functional; summary of the method: as §2
Staphylococcus aureus [6] = test: Antibacterial activity against methicillin-resistant Staphylococcus aureus isolate M5 after 16 to 20 hrs by broth microdilution method; format: functional; summary of the method: as §2
Staphylococcus aureus [7] = test: Antibacterial activity against methicillin-resistant Staphylococcus aureus isolate M6 after 16 to 20 hrs by broth microdilution method; format: functional; summary of the method: as §2
Staphylococcus aureus [8] = test: Antibacterial activity against methicillin-resistant Staphylococcus aureus isolate M7 after 16 to 20 hrs by broth microdilution method; format: functional; summary of the method: as §2
Staphylococcus aureus [9] = test: Antibacterial activity against methicillin-resistant Staphylococcus aureus isolate M9 after 16 to 20 hrs by broth microdilution method; format: functional; summary of the method: as §2
Staphylococcus aureus [10] = test: Antibacterial activity against methicillin-resistant Staphylococcus aureus isolate M10 after 16 to 20 hrs by broth microdilution method; format: functional; summary of the method: as §2
Klebsiella pneumoniae [11] = test: Antibacterial activity against carbapenemase-producing Klebsiella pneumoniae isolate K1 after 16 to 20 hrs by broth microdilution method; format: functional; summary of the method: as §1
Klebsiella pneumoniae [12] = test: Antibacterial activity against carbapenemase-producing Klebsiella pneumoniae isolate K3 after 16 to 20 hrs by broth microdilution method; format: functional; summary of the method: as §1
Klebsiella pneumoniae [13] = test: Antibacterial activity against carbapenemase-producing Klebsiella pneumoniae isolate K4 after 16 to 20 hrs by broth microdilution method; format: functional; summary of the method: as §1
Klebsiella pneumoniae [14] = test: Antibacterial activity against carbapenemase-producing Klebsiella pneumoniae isolate K5 after 16 to 20 hrs by broth microdilution method; format: functional; summary of the method: as §1
Klebsiella pneumoniae [15] = test: Antibacterial activity against carbapenemase-producing Klebsiella pneumoniae isolate K6 after 16 to 20 hrs by broth microdilution method; format: functional; summary of the method: as §1
Klebsiella pneumoniae [16] = test: Antibacterial activity against carbapenemase-producing Klebsiella pneumoniae isolate K7 after 16 to 20 hrs by broth microdilution method; format: functional; summary of the method: as §1
Klebsiella pneumoniae [17] = test: Antibacterial activity against carbapenemase-producing Klebsiella pneumoniae isolate K8 after 16 to 20 hrs by broth microdilution method; format: functional; summary of the method: as §1
Klebsiella pneumoniae [18] = test: Antibacterial activity against carbapenemase-producing Klebsiella pneumoniae isolate K9 after 16 to 20 hrs by broth microdilution method; format: functional; summary of the method: as §1
Enterobacteriaceae [19] = test: Antibacterial activity against NDM-1-producing Enterobacteriaceae isolate N1 after 16 to 20 hrs by broth microdilution method; format: functional; summary of the method: as §1
Enterobacteriaceae [20] = test: Antibacterial activity against NDM-1-producing Enterobacteriaceae isolate N2 after 16 to 20 hrs by broth microdilution method; format: functional; summary of the method: as §1
Enterobacteriaceae [21] = test: Antibacterial activity against NDM-1-producing Enterobacteriaceae isolate N4 after 16 to 20 hrs by broth microdilution method; format: functional; summary of the method: as §1
Enterobacteriaceae [22] = test: Antibacterial activity against NDM-1-producing Enterobacteriaceae isolate N5 after 16 to 20 hrs by broth microdilution method; format: functional; summary of the method: as §1
Enterobacteriaceae [23] = test: Antibacterial activity against NDM-1-producing Enterobacteriaceae isolate N7 after 16 to 20 hrs by broth microdilution method; format: functional; summary of the method: as §1
Enterobacteriaceae [24] = test: Antibacterial activity against NDM-1-producing Enterobacteriaceae isolate N8 after 16 to 20 hrs by broth microdilution method; format: functional; summary of the method: as §1
Enterobacteriaceae [25] = test: Antibacterial activity against NDM-1-producing Enterobacteriaceae isolate N9 after 16 to 20 hrs by broth microdilution method; format: functional; summary of the method: as §1
Enterobacteriaceae [26] = test: Antibacterial activity against NDM-1-producing Enterobacteriaceae isolate N10 after 16 to 20 hrs by broth microdilution method; format: functional; summary of the method: as §1
Staphylococcus aureus [27] = test: Bactericidal activity against methicillin-resistant Staphylococcus aureus after 20 to 24 hrs by broth microdilution method; format: functional
Summary of the method: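 For MBC, 20 µL from wells of the broth microdilution MIC plate showing little or no turbidity was plated on agar and incubated 20-24 h at 37 °C. MBC was the lowest concentration giving no colonies.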

Staphylococcus aureus [28] = test: Bactericidal activity against methicillin-resistant Staphylococcus aureus after 20 to 24 hrs in presence of 50% plasma by broth microdilution method; format: functional, organism-based
Summary of the method: (§3)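 MRSA at 10⁵ CFU/mL in 50% Mueller-Hinton broth plus 50% sheep serum, plasma or defibrinated whole blood. Serum and plasma were separated by centrifugation at 3,500 rpm for 10 min. Aqueous compound dilutions (512–4 µg/mL before mixing) were combined 1:3 with the suspension and incubated 20-24 h at 37 °C. Wells were plated on Mueller-Hinton agar for a further 20-24 h; MBC was taken as no colonies.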

Staphylococcus aureus [29] = test: Bactericidal activity against methicillin-resistant Staphylococcus aureus after 20 to 24 hrs in presence of 50% blood by broth microdilution method; format: functional, organism-based; summary of the method: as §3
Staphylococcus aureus [30] = test: Ratio of MBC for methicillin-resistant Staphylococcus aureus in presence of 50% serum to MBC for methicillin-resistant Staphylococcus aureus; format: functional; summary of the method: as §3
Staphylococcus aureus [31] = test: Ratio of MBC for methicillin-resistant Staphylococcus aureus in presence of 50% plasma to MBC for methicillin-resistant Staphylococcus aureus; format: functional; summary of the method: as §3
Staphylococcus aureus [32] = test: Induction of cytoplasmic membrane depolarization in Staphylococcus aureus ATCC 29213 at 20 ug/ml measured every 2 mins for 12 mins by diSC35 staining based fluorescence assay; format: functional, organism-based
Summary of the method: (§4)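 Mid-log cells (4–6 h) pelleted, washed and resuspended (~10^8 CFU/mL) in PBS for S. aureus, or in 5 mM HEPES, 5 mM glucose and 100 mM KCl (1:1:1) for E. coli. Preloaded with diSC35 (10 µM, 50 µL), 30 min for S. aureus and 40 min plus EDTA (200 µM, 50 µL) for E. coli. Baseline read 8 min (ex 622/em 670 nm), then compound added to 20 µg/mL final and read every 2 min for 12 min. Water control.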

Escherichia coli = test: Induction of cytoplasmic membrane depolarization in Escherichia coli ATCC 25922 at 20 ug/ml measured every 2 mins for 12 mins by diSC35 staining based fluorescence assay; format: functional, organism-based; summary of the method: as §4
Staphylococcus aureus [33] = test: Induction of inner membrane permeabilization in Staphylococcus aureus ATCC 29213 at 20 ug/ml measured every 2 mins for 12 mins by propidium iodide staining based fluorescence assay; format: functional, organism-based
Summary of the method: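 Mid-log cells (~10^8 CFU/mL) pre-incubated with propidium iodide (10 µM, 50 µL), 30 min for S. aureus and 40 min for E. coli. Fluorescence (ex 535/em 617 nm) read for 8 min, then compound added to 20 µg/mL final and monitored every 2 min for 12 min. Water-treated control.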

CCCCCCCCN(CCCCCCCC)C(=O)[C@@H](N)CCCCN.Cl.Cl
0.5 µg/mL: MIC (Staphylococcus aureus [1]) | MIC (Staphylococcus aureus [7]) | MIC (Staphylococcus aureus [8]) | MIC (Staphylococcus aureus [10])
2 - 4: Ratio (Staphylococcus aureus [31])
active: Activity (Staphylococcus aureus [28]) | Activity (Staphylococcus aureus [32]) | Activity (Escherichia coli) | Activity (Staphylococcus aureus [33])
8 µg/mL: MIC (Enterobacteriaceae [19]) | MIC (Enterobacteriaceae [20]) | MIC (Enterobacteriaceae [21]) | MIC (Enterobacteriaceae [23]) | MIC (Enterobacteriaceae [24]) | MIC (Enterobacteriaceae [25]) | MIC (Enterobacteriaceae [26])
2 µg/mL: MIC (Enterococcus faecalis) | MIC (Klebsiella pneumoniae [11]) | MIC (Klebsiella pneumoniae [12]) | MIC (Klebsiella pneumoniae [13]) | MIC (Klebsiella pneumoniae [14]) | MIC (Klebsiella pneumoniae [15]) | MIC (Klebsiella pneumoniae [16]) | MIC (Klebsiella pneumoniae [18])
1 - 2: Ratio (Staphylococcus aureus [30])
4 to 8 µg/mL: MBC (Staphylococcus aureus [27])
1 µg/mL: MIC (Staphylococcus aureus [3]) | MIC (Staphylococcus aureus [4]) | MIC (Staphylococcus aureus [5]) | MIC (Staphylococcus aureus [6]) | MIC (Staphylococcus aureus [9]) | MIC (Klebsiella pneumoniae [17])
4 µg/mL: MIC (Enterobacteriaceae [2]) | MIC (Enterobacteriaceae [22])
inactive: Activity (Staphylococcus aureus [29])
